# SKN-1 inh = inhibitors of C. elegans SKN-1 | inhibition, % at 21.8 µM | C. elegans VP596 Pgst-4::GFP/RFP ratio, acrylamide-induced, 24 h | 360,000 tested, 0.49% active;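 active means interference check ratio from 0.5 to 1.5 plus GFP to RFP signal ratio inhibition reaching or exceeding a fixed threshold, cut at about 30% in these data, passing the limit was not always enough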
# NR3A LBD binder = NR3A (human) ligand-binding domain modulation; NR3A LBD differential scanning fluorimetry, Tm shift; 0% = protein alone, 100% = glycine-bound protein; Tm shift relative to glycine control, % at 25 µM; 340,000 tested, 2.5% active;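 active means melting temperature shift of at least 10% of the positive control shift, at one fixed dose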
# ADAM10 inh = ADAM10 inhibition, QFRET primary screen; 370,000 tested, 0.62% active; O14672; inhibition, % at 7 µM; recombinant ADAM10, EDANS/DABCYL FRET peptide cleavage, 3 h;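 active means inhibition above a per-campaign cutoff equal to the mean of compounds falling between control-based bounds plus 3 SD, cut at about 20% in these data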;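 further: 0% = DMSO wells while the 100% control is not disclosed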
# Target sequence (O14672 214-748 limits assumed): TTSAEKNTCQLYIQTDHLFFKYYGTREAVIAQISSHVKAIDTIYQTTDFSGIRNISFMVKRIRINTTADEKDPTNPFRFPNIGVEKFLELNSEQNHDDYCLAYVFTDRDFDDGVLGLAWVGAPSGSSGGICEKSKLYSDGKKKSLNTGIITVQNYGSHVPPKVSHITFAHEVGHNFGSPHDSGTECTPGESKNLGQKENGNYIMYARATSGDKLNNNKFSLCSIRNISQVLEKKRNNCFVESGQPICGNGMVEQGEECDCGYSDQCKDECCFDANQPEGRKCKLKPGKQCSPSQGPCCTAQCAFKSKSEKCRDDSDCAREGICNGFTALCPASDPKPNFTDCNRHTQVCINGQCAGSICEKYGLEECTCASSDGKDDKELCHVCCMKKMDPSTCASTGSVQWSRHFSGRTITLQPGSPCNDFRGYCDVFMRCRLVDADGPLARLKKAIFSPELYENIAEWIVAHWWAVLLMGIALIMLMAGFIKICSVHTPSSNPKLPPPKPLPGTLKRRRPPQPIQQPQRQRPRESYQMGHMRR
# MT1-MMP act inh = inhibitors of human MT1-MMP activation; P50281; HT1080 RFP-PRO-GFP cells, GFP/RFP ratio fluorescence, overnight; percent of plate control window, DMSO zero; GFP/RFP ratio change, % at 20 µM; 360,000 tested, 0.061% active; AID 651647;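 active means GFP/RFP ratio change of at least 30% with cell ATP level not reduced by more than half and red fluorescence within 50% of control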
#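 Compound: 20 µM single dose, 1% DMSO / System: HT1080 RFP-PRO-GFP cells / Controls: DMSO and RFP-L50D-GFP cell wells / Read-out basis: GFP/RFP fluorescence ratio / Schedule: overnight compound exposure at 37 °C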
# MPTP block = permeability transition pore inhibition; isolated mouse mitochondria, Ca2+ swelling absorbance, 30 min; inhibition, % at 10 µM; 360,000 tested, 1.4% active; AID 602449;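 active means inhibition of 50% or more, scaled per plate between neutral and stimulator controls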;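 further: 0% = DMSO wells given calcium and 100% = 1 mM EGTA wells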
# ADAM17 inh = ADAM17 inhibition, QFRET primary screen; P78536; recombinant ADAM17, EDANS/DABCYL FRET peptide cleavage; inhibition, % at 6.95 µM; 370,000 tested, 0.83% active;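 active means inhibition above the mean of compounds lying between control limits plus 3 SD, set per campaign, cut at about 8.5% in these data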;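 further: 0% = DMSO-only wells as the low control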
# MPTP counter = mitochondrial membrane potential, counter-screen; shares compounds with MPTP block; isolated mitochondria, Rhodamine 123 fluorescence; inhibition, % at 10 µM; 5,000 tested, 78% active; in the data active means inhibition above about 22%;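 further: 0% = DMSO vehicle and 100% = positive control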
# MT1-MMP conf = validation of inhibitors of human MT1-MMP activation | shares compounds with MT1-MMP act inh | HT1080 RFP-PRO-GFP cells, GFP and RFP fluorescence ratio, overnight | inhibition, % at 20 µM | 200 tested, 10% active | AID 652235;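 active means inhibition of at least 50% in the primary cell screen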
# ADAM10 confirm = human ADAM10 inhibition, confirmation; ADAM10 QFRET peptide cleavage, EDANS fluorescence; inhibition, % at 6.95 µM; shares compounds with ADAM10 inh; 2,100 tested, 1% active;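 active means inhibition above about 20% chosen separately for each screening run, limit read from the data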;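 further: 0% = DMSO wells and 100% = marimastat wells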
# ADAM17 counter = inhibits human ADAM17 in ADAM10 exosite counter-screen | shares compounds with ADAM10 inh | ADAM17 QFRET peptide cleavage, EDANS fluorescence | inhibition, % at 6.95 µM | 2,100 tested, 0.5% active;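 active means mean triplicate inhibition above the solvent-only control wells' mean plus 3 SD, cut at about 12% in these data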;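 further: 0% = DMSO wells and 100% = marimastat wells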
# * hit, by the source's call; x = no result given. Compounds with a hit are over-represented: about 4.7% of the library has one in this group of screens.
SMILES,SKN-1 inh,NR3A LBD binder,ADAM10 inh,MT1-MMP act inh,MPTP block,ADAM17 inh,MPTP counter,ADAM10 confirm,ADAM17 counter,others
Cc1ccc(C2C(/C=C3/SC(=S)NC3=O)=C(c3cccs3)Oc3ccccc32)cc1 (configuration not stated),14.3,2.1,20.0*,-20.1,98.8*,5.1,48.1*,14.3,1.8,
Cc1cc(C)c(S(=O)(=O)/N=C2\C=C(NS(=O)(=O)c3ccccc3)C(=O)c3ccccc32)c(C)c1,13.4,-4.4,8.6,41.4*,87.1*,1.9,35.3*,x,x,MT1-MMP conf=27.8
COc1cccc(NC(=O)CSc2nc3n[nH]c(C)c3c(=N)n2-c2cccc(OC)c2)c1,11.4,-2.8,11.8,4.8,2.7,0.9,x,x,x,
COc1ccccc1NC(=O)Cc1nc(CCl)cs1,8.4,-0.1,-2.2,-0.9,-1.5,1.0,x,x,x,
CSc1ccc(S(=O)(=O)Nc2ccc3c4c(cccc24)CC3)cc1,-1.5,-2.1,19.9*,-7.5,61.2*,6.6,73.0*,9.8,3.4,
COc1cc(CNC2CCCc3ccccc32)cc(OC)c1OC (configuration not stated),-7.0,-0.3,0.1,2.7,3.1,-1.8,x,x,x,
C[C@H](CO)N1C[C@H](C)[C@@H](CN(C)Cc2ccc3c(c2)OCCO3)OCc2cnnn2CCCC1=O,-4.4,x,-5.1,0.7,-1.1,0.4,x,x,x,
S=C(Nc1ccc(Oc2ccccc2)cc1)NC1CCCCCC1,-13.8,11.2*,0.1,-2.1,96.4*,9.5*,88.9*,x,x,
C=CC(C)(C)c1c(O)c(CC=C(C)C)c(O)c2c(=O)c3ccc(O)c(O)c3oc12,0.9,32.7*,x,-8.1,84.9*,x,40.0*,x,x,
CC(C)C[C@@H]1COc2cc(NCCCN3CCOCC3)ccc2S(=O)(=O)N1,x,x,-6.1,x,x,-6.2,x,x,x,
CCc1nc(SCc2nc3ccccc3[nH]2)c2oc3ccccc3c2n1,5.2,-4.1,-14.5,-9.6,69.2*,-4.2,81.7*,x,x,
COc1ccccc1NS(=O)(=O)c1cccc(NC(=O)Nc2ccc(Cl)cc2)c1,0.9,17.8*,56.0*,-1.3,82.8*,25.8*,71.8*,12.4,3.2,
N#CC(C#N)=NNc1ccc([N+](=O)[O-])cc1,90.2*,1.2,5.3,32.5*,89.5*,3.5,78.2*,x,x,MT1-MMP conf=25.8
O=C(CCc1ccc(S(=O)(=O)NCCc2ccccc2)cc1)N1CCN(Cc2ccc3c(c2)OCO3)CC1,-5.4,x,21.2*,1.7,54.5*,3.9,23.9*,6.0,2.1,
O=C(Nc1cccc(Cl)c1)NC1(C(=O)NCc2cccs2)CCCCC1,3.8,0.9,9.0,5.5,81.0*,-1.4,73.5*,x,x,
COc1cccc2cc(C(=O)c3ccccc3)oc12,4.7,-1.0,-1.9,-1.9,0.6,-1.9,x,x,x,
Nc1nc(Cl)cc(N2CCC(c3cc(-c4ccc(Cl)cc4)n[nH]3)CC2)n1,7.3,16.6*,32.4*,-0.4,97.9*,6.0,89.9*,5.3,2.0,
Cc1nc2c(C)cccc2cc1C(=O)N/N=C/c1ccc(C(=O)O)cc1,-2.2,-0.3,-6.4,3.1,-1.4,-0.7,x,x,x,
COc1ccccc1NC(=O)Cc1csc(NC(=S)Nc2ccc(C)cc2)n1,14.2,9.9,33.0*,2.9,71.7*,4.0,74.6*,6.0,2.2,
CN(c1ccccc1)S(=O)(=O)c1ccc(NC(=O)c2ccc(F)cc2)cc1,8.4,-13.5,20.9*,0.8,58.3*,7.5,60.6*,3.1,0.9,
CCOc1ccccc1NC(=O)CSc1nc(=O)n(CCCN2CCOCC2)c2c1CCC2,5.1,-1.0,-15.5,-1.8,-0.1,-5.0,x,x,x,
COc1ccc(CNC(=O)C(NC(C)=O)C(=O)Nc2ccc(C(C)C)cc2)cc1 (configuration not stated),-8.0,0.3,1.0,7.7,0.0,-3.1,x,x,x,
COc1ccc(C)c2sc(N(CCCN(C)C)C(=O)c3ccc(S(=O)(=O)N4CCc5ccccc5C4)cc3)nc12,10.6,-13.6,30.8*,-0.4,95.8*,-9.3,-17.5,21.2*,10.9,
O=C(O)c1cccc(N2C(=O)c3cccc4cccc(c34)C2=O)c1,-14.2,0.4,-14.7,3.7,-0.5,-11.6,x,x,x,
O=S(=O)(c1cc(C(F)(F)F)ccc1Cl)N1CCCCCC1,7.1,-0.8,-0.5,4.8,0.5,-1.0,x,x,x,
SMILES,SKN-1 inh,NR3A LBD binder,ADAM10 inh,MT1-MMP act inh,MPTP block,ADAM17 inh,MPTP counter,ADAM10 confirm,ADAM17 counter,others
Cc1[nH]ccc(=O)c1OCc1c(Cl)cccc1Cl,11.1,1.5,-4.5,3.4,-2.2,-2.5,x,x,x,
COc1ccc(NC(=O)c2cc3ccccc3oc2=O)cc1,17.0,x,-20.8,2.8,1.3,-6.5,x,x,x,
Cc1ccc(NC(=S)NNC(=O)c2ccc(N3CCOCC3)c([N+](=O)[O-])c2)cc1Cl,3.9,19.4*,20.9*,4.2,88.0*,6.6,55.9*,4.4,0.1,
O=C(NN1C(=O)/C(=C/c2ccc(O)cc2)SC1=S)c1cccc(O)c1,-4.2,9.9,8.4,-78.6,2.2,5.9,x,x,x,
Cc1onc(C(=O)N2CCN(c3ccccc3F)CC2)c1-c1ccccc1Cl,-2.7,-2.7,-0.2,1.0,0.8,0.7,x,x,x,
CC(C)Cc1ccc(C(C)C(=O)Nc2ccc(O)cc2)cc1 (configuration not stated),8.8,-3.9,20.6*,0.6,73.0*,4.5,37.9*,0.7,0.9,
CCN(CC)c1ccc(C(=C2C=CC(=[N+](CC)CC)C=C2)c2ccc(N(CC)CC)cc2)cc1,3.2,351.4*,22.9*,143.1*,137.1*,6.8,74.4*,-0.4,0.5,MT1-MMP conf=126.3*
CCCCC[C@H]1CCCCC[C@@H](O)C[C@H](O)[C@H](O)/C=C/C(=O)O1,-6.4,x,-8.8,2.6,2.1,-4.5,x,x,x,
Cc1cccc(C(=O)Nc2nc3ccc(S(C)(=O)=O)cc3s2)c1,15.7,0.7,-2.7,-0.7,2.6,4.3,x,x,x,

# Compound activity: PubChem, several laboratories
